# Activity calls are given as the source filed them. No cut-off for these calls is given here.
# Experiments:
# RAW264.7 [1] = assay: Antiinflammatory activity against mouse RAW264.7 cells assessed as reduction of lipopolysaccharide/interferon-gamma induced PGE2 production at 3 uM after 18 hrs; type: functional; conditions: RAW264.7, 18 h
# Outline: (§1)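 RAW 264.7 macrophages (passages 9–20) stimulated with LPS/IFN-γ; compound tested at 1, 3 and 10 µM. Supernatant PGE2 measured by competitive EIA: anti-PGE2 antibody plus peroxidase-PGE2 tracer, 1 h RT; TMB/H2O2 30 min; H2SO4 stop; A450. Results given as % inhibition.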
# RAW264.7 [2] = assay: Antiinflammatory activity against mouse RAW264.7 cells assessed as reduction of lipopolysaccharide/interferon-gamma induced PGE2 production at 1 uM by EIA; type: functional; outline: as §1
# RAW264.7 [3] = assay: Antiinflammatory activity against mouse RAW264.7 cells assessed as reduction of lipopolysaccharide/interferon-gamma induced PGE2 production at 10 uM after 18 hrs; type: functional; conditions: RAW264.7, 18 h; outline: as §1
# [4] = Therapeutic index, ratio of CC50 for mouse […] cells to EC50 for inhibition of lipopolysaccharide/interferon-gamma induced nitric oxide production in mouse […] cells; type: cell-based; conditions: read-out: TI
# [5] = Antiinflammatory activity against mouse […] cells assessed as inhibition of lipopolysaccharide/interferon-gamma induced nitric oxide production; type: functional, cell-based
# Outline: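 RAW 264.7 cells in DMEM/10% FCS, passages 9–20. Nitrite induced by LPS (1 µg/mL) plus IFN-γ (50 U/mL) for 18 h with or without compound. Griess reagent (1% sulfanilamide, 0.1% naphthylenediamine in 5% H3PO4) read at OD550. EC50 calculated.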
# [6] = Cytotoxicity against mouse […] cells by MTT assay; type: functional
# Outline: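 Viability of RAW 264.7 cells taken as mitochondrial reduction of MTT to formazan. Formazan read at OD550.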
# [7] = Antiinflammatory activity against human neutrophil assessed as inhibition of N-formyl-l-methionyl phenylalanine/cytochalasin B-induced superoxide anion generation by spectrophotometry; type: functional, cell-based
# Outline: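 Ferricytochrome c (0.5 mg/mL) reduction, SOD-inhibitable, with 1 mM Ca2+. Neutrophils (6 × 10^5 cells/mL) equilibrated 2 min at 37 °C, then drug or 0.1% DMSO for 5 min. Cytochalasin B 1 µg/mL preincubation, then 100 nM FMLP for 3 min. A550 monitored continuously with stirring. IC50 computed; mean ± SEM, n = 3.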
# A549 = assay: Cytotoxicity activity against human A549 cells assessed as growth inhibition at 10 ug/ml after 72 hrs sulforhodamine B assay; type: functional; conditions: A549, 72 h
# Outline: (§2)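 Cells kept in RPMI-1640/10% FBS with antibiotics at 37 °C, 5% CO2. Trypsinized cells seeded and given compound from DMSO-diluted stock. Incubated 72 h, then fixed with 10% TCA. Stained 10 min with 0.4% sulforhodamine B in 1% HOAc, washed, dye dissolved in 10 mM Trizma. A515 read; growth relative to net protein increase of controls.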
# [8] = Cytotoxicity activity against human KBVIN cells assessed as growth inhibition at 10 ug/ml after 72 hrs sulforhodamine B assay; type: functional; outline: as §2
# [9] = Antiinflammatory activity against human neutrophil assessed as inhibition of N-formyl-l-methionyl phenylalanine/cytochalasin B-induced elastase release; type: functional, cell-based
# Outline: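 Neutrophils (6 × 10^5/mL) supplemented with 100 µM MeO-Suc-Ala-Ala-Pro-Val-p-nitroanilide, equilibrated 2 min at 37 °C, then given drug or 0.1% DMSO vehicle for 5 min. Activated with 100 nM FMLP plus 0.5 µg/mL cytochalasin B. Absorbance at 405 nm followed continuously. Release expressed as percent of drug-free activated control. IC50 computed; mean ± SEM, n = 3.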
# DU-145 = assay: Cytotoxicity activity against human DU145 cells assessed as growth inhibition at 10 ug/ml after 72 hrs sulforhodamine B assay; type: functional; conditions: DU-145, 72 h; outline: as §2
# KB = assay: Cytotoxicity activity against human KB cells assessed as growth inhibition at 10 ug/ml after 72 hrs sulforhodamine B assay; type: functional; outline: as §2
# [10] = test system: Radical scavenging activity; assay: Antioxidant activity assessed as residual DPPH radical scavenging activity; type: functional
"EC50 ([5]; Mus musculus, read-out: EC50)",IC50 [7],IC50 [9],EC50 [5],SMILES,inhibition at 3 µM (RAW264.7 [1]),inhibition at 1 µM (RAW264.7 [2]),inhibition at 10 µM (RAW264.7 [3]),selectivity ratio [4],CC50 [6],GI50 (A549),GI50 [8],GI50 (DU-145),GI50 (KB),Activity [10]
1.16 µM,> 30 µM,> 30 µM,–,O=C(c1cccc(Br)c1)c1nccc2c1[nH]c1ccccc12,98%,97%,–,44,51.4 µM,> 40 µM,> 40 µM,> 40 µM,> 40 µM,–
0.47 µM,–,–,–,Cc1cccc(C(=O)c2nc(C(=O)O)cc3c2[nH]c2ccccc23)c1,100%,98%,–,34,16.4 µM,–,–,–,–,inactive
6.97 µM,> 30 µM,> 30 µM,–,O=C(c1ccccc1Br)c1nccc2c1[nH]c1ccccc12,37%,0%,89%,8,53.8 µM,> 40 µM,> 40 µM,> 40 µM,> 40 µM,–
0.23 µM,16.1 µM,10.4 µM,–,COc1ccc(C(=O)c2nc(C(=O)O)cc3c2[nH]c2ccccc23)cc1,98%,28%,–,187,43.1 µM,> 40 µM,> 40 µM,> 40 µM,> 40 µM,inactive
0.66 µM,> 30 µM,> 30 µM,–,O=C(c1ccc([N+](=O)[O-])cc1)c1nccc2c1[nH]c1ccccc12,100%,0%,100%,6,3.86 µM,> 40 µM,> 40 µM,> 40 µM,> 40 µM,–
2.67 µM,> 30 µM,> 30 µM,–,O=C(c1ccccc1)c1nccc2c1[nH]c1ccccc12,39%,0%,82%,49,131 µM,> 40 µM,> 40 µM,> 40 µM,> 40 µM,–
4.59 µM,> 30 µM,> 30 µM,–,COc1ccc(C(=O)c2nccc3c2[nH]c2ccccc23)cc1,95%,0%,95%,18,83.4 µM,> 40 µM,> 40 µM,> 40 µM,> 40 µM,–
2.12 µM,> 30 µM,> 30 µM,–,Cc1ccccc1C(=O)c1nccc2c1[nH]c1ccccc12,44%,0%,82%,> 2000,–,> 40 µM,> 40 µM,> 40 µM,> 40 µM,–
0.92 µM,14.5 µM,5.82 µM,–,CC(=O)c1nc(C(N)=O)cc2c1[nH]c1ccccc12 [STELLARINES A],90%,0%,90%,21,19.8 µM,> 40 µM,> 40 µM,> 40 µM,> 40 µM,–
–,9.4 µM,> 30 µM,Not Active,CC(O)c1nccc2c1[nH]c1ccccc12 (stereo not given),0%,0%,0%,–,0.28 µM,> 40 µM,> 40 µM,> 40 µM,> 40 µM,–
1.26 µM,> 30 µM,> 30 µM,–,Cc1ccc(C(=O)c2nccc3c2[nH]c2ccccc23)cc1,99%,25%,100%,42,52.8 µM,> 40 µM,> 40 µM,> 40 µM,> 40 µM,–
0.51 µM,> 30 µM,> 30 µM,–,COC(=O)c1cc2c([nH]c3ccccc32)c(C(=O)c2ccc(OC)cc2)n1,100%,98%,–,4,1.95 µM,> 40 µM,> 40 µM,> 40 µM,> 40 µM,–
1.06 µM,16.6 µM,–,–,O=C(c1cccc([N+](=O)[O-])c1)c1nccc2c1[nH]c1ccccc12,95%,0%,96%,20,21.6 µM,> 40 µM,> 40 µM,> 40 µM,> 40 µM,–
–,1.12 µM,1.92 µM,–,O=c1cc(N2CCOCC2)oc2c(-c3ccccc3)cccc12 [LY-294002],–,–,–,–,–,–,–,–,–,–
0.74 µM,8.84 µM,14.2 µM,–,OC(c1ccc(Br)cc1)c1nccc2c1[nH]c1ccccc12 (stereo not given),21%,0%,34%,95,70.1 µM,19 µM,14.5 µM,13.3 µM,15.9 µM,–

# Second part, the molecule before the results:
SMILES,"EC50 ([5]; Mus musculus, read-out: EC50)",IC50 [7],IC50 [9],EC50 [5],inhibition at 3 µM (RAW264.7 [1]),inhibition at 1 µM (RAW264.7 [2]),inhibition at 10 µM (RAW264.7 [3]),selectivity ratio [4],CC50 [6],GI50 (A549),GI50 [8],GI50 (DU-145),GI50 (KB),Activity [10]
COc1ccc(C(O)c2nccc3c2[nH]c2ccccc23)cc1 (stereo not given),2.08 µM,–,–,–,0%,0%,19%,764,1590 µM,–,–,–,–,–
COc1cccc(C(=O)c2nc(C(=O)O)cc3c2[nH]c2ccccc23)c1,–,–,–,–,–,–,–,–,–,–,–,–,–,inactive
CC(=O)O[C@H]1C(=O)[C@@]2(C)[C@H]([C@H](OC(=O)c3ccccc3)[C@]3(O)C[C@H](OC(=O)[C@H](O)[C@@H](NC(=O)c4ccccc4)c4ccccc4)C(C)=C1C3(C)C)[C@]1(OC(C)=O)CO[C@@H]1C[C@@H]2O [PACLITAXEL],–,–,–,–,–,–,–,–,–,0.00558 µM,> 1 µM,0.00555 µM,0.00487 µM,–
COc1ccc2c(c1)c(CC(=O)O)c(C)n2C(=O)c1ccc(Cl)cc1 [INDOMETHACIN],–,38.3 µM,32 µM,–,–,–,–,–,–,–,–,–,–,–
O=C(c1ccc(Br)cc1)c1nccc2c1[nH]c1ccccc12,0.3 µM,> 30 µM,> 30 µM,–,100%,98%,–,492,149 µM,> 40 µM,> 40 µM,> 40 µM,> 40 µM,–
O=C(O)c1cc2c([nH]c3ccccc32)c(C(=O)c2cccc([N+](=O)[O-])c2)n1,–,–,–,–,–,–,–,–,–,–,–,–,–,inactive
N=C(N)NN [PIMAGEDINE],22.6 µM,–,–,–,21%,8%,42%,16,358 µM,–,–,–,–,–
Cc1ccc(C(=O)c2nc(C(=O)O)cc3c2[nH]c2ccccc23)cc1,0.5 µM,6.27 µM,3.13 µM,–,100%,100%,–,35,17.7 µM,> 40 µM,> 40 µM,> 40 µM,> 40 µM,inactive
OC(c1ccccc1)c1nccc2c1[nH]c1ccccc12 (stereo not given),0.31 µM,7.88 µM,> 30 µM,–,0%,0%,0%,186,57.4 µM,> 40 µM,22.6 µM,> 40 µM,> 40 µM,–
COc1ccccc1C(=O)c1nc(C(=O)O)cc2c1[nH]c1ccccc12,–,–,–,–,–,–,–,–,–,–,–,–,–,inactive
